Neddyl block: inhibitors of cullin neddylation, primary screen, biochemical, TR-FRET, uHTS, NAE and Ubc12; inhibition, % at 25 µM; 360,000 tested, 0.58% active; NEDD8-conjugating enzyme Ubc12 (Homo sapiens) + NEDD8-activating enzyme E1 regulatory …; in the data active means inhibition above about 36%
Target sequence (P61081 whole entry, looked up): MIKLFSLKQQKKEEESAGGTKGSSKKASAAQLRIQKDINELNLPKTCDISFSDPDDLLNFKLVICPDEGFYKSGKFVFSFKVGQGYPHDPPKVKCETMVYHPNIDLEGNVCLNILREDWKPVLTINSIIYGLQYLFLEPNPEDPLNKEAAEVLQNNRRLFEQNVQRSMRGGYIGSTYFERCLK
Target sequence (Q13564 whole entry, looked up): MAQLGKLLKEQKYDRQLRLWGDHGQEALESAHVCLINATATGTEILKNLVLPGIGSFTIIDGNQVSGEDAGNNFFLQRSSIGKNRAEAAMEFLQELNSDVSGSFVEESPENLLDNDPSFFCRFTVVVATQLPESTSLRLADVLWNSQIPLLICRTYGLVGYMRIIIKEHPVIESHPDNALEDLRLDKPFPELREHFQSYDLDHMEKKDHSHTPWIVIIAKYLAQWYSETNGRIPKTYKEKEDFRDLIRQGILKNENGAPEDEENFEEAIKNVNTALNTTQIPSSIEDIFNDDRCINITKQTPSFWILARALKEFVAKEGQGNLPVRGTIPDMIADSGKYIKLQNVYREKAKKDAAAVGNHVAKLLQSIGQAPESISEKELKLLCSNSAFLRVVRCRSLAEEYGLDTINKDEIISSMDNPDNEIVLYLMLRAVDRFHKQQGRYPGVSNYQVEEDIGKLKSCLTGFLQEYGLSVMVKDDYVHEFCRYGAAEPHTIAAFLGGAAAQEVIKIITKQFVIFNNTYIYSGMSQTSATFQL
TPT1 inh: Candida albicans TPT1 enzyme inhibitors, primary screen, biochemical, fluorescence polarization | tRNA 2'-phosphotransferase TPT1 (Candida albicans SC5314) | recombinant caTPT1, FP RNA substrate dephosphorylation | inhibition, % at 5 µM | 300,000 tested, 0.81% active;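 active means inhibition above the mean of all tested compounds plus 3 SD, set per screening campaign, cut at about 24% in these data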;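 further: plate controls were DMSO alone for no effect and ferristatin control at 100 nM for full effect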
CSN inh: inhibitors of CSN-mediated cullin deneddylation, primary screen, biochemical, fluorescence polarization, uHTS; 360,000 tested, 0.38% active; inhibition, % at 12.5 µM; Purified CSN, SCF-Nedd8-OG deneddylation;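 active means pattern-corrected inhibition above about 35%, with an unprinted fluorescence ratio check between 0.5 and 1.5, limit read from the data, passing the limit was not always enough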;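 further: 0% = enzyme with substrate and 100% = substrate without enzyme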
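Material: human Csn5 produced in HEK293T cells; Input: enzyme 0.24 nM; Reagent: SCFSkp2-Nedd8OG substrate at 10 nM final; Dosing: 12.5 µM compound; Incubation: 90 min reaction at room temperature; Detection: fluorescence polarization of the substrate; Evaluation: % inhibition of substrate cleavage by Csn5; Control set: substrate-only high control, full reaction low control.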
Rpn11 inh: Rpn11 (PSMD14) deubiquitinase inhibitors, primary screen, biochemical, fluorescence polarization, uHTS. inhibition, % at 20 µM. 26S proteasome non-ATPase regulatory subunit 14 (Homo sapiens), O00487. 360,000 tested, 0.59% active. human 26S proteasome, Ub4-pepOG fluorescence polarization; 20S core pre-blocked with epoxomicin;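 active means inhibition at 20 µM, scaled to each plate's controls, above about 33%, limit read from the data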
HNF4A DNA FP: change in binding of human HNF4A to DNA, primary screen, biochemical, fluorescence polarization, FITC-DNA. activity change, % at 10 µM. AID 1224865, 2016. 360,000 tested, 0.3% active. 1 h. Hepatocyte nuclear factor 4-alpha (Homo sapiens), P41235; in the data active means activity change above about 30%, passing the limit was not always enough
Rin1 Abl inh: inhibitors of Rin1-Abl protein binding, primary screen, biochemical, TR-FRET | Tyrosine-protein kinase ABL1 (Homo sapiens) + Ras and Rab interactor 1 (Homo sapiens), … | inhibition, % at 7.35 µM | 360,000 tested, 0.4% active | AID 588664, 2011; in the data active means inhibition above about 5%, passing the limit was not always enough
Numbers without * were called inactive; / = no result shown. The list is not random: actives were taken first. Their share in the collection is about 2.4%.

SMILES | Neddyl block | TPT1 inh | CSN inh | Rpn11 inh | HNF4A DNA FP | Rin1 Abl inh
CC(C)c1ccc(/C=C2\SC(=S)N(CCC(=O)N3CCCCC3CCO)C2=O)cc1 (configuration not stated) | -21 | 3 | 2 | 18 | 7 | 0
O=C(Cc1ccccc1)NN1C(=O)/C(=C/c2ccc(C(=O)O)cc2)SC1=S | -14 | 1 | -1 | 3 | 0 | 1
CCCCC(CC)C(=O)Oc1ccc(O)c(C(C)(C)C)c1 (configuration not stated) | -8 | -2 | 9 | 1 | -2 | 9.2*
COc1ccc(-c2ccnc3cc(C(=O)O)nn23)cc1 | 53* | -8 | 3 | 7 | -1 | 1
O=C1N2c3ccccc3CCc3cccc(c32)C1(O)C(F)(F)F (configuration not stated) | 0 | 2 | -1 | -4 | 0 | 3
COc1ccc(-n2nc(C(=O)Nc3ccc(OC)c(OC)c3)c3c4ccccc4n(C)c3c2=O)cc1 | 32 | -2 | 48* | -2 | -2 | 2
N#C/C(=C\c1ccncc1)c1nc2c(s1)CCCC2 | 57* | 0 | -1 | -1 | 2 | 2
N#CC1(C#N)COC23CCCCC2C1(C#N)C(=N)O3 (configuration not stated) | 42* | -17 | -14 | -39 | -3 | -7
COc1ccc(C)cc1N(C(=O)c1snc(C(N)=O)c1N)C(C(=O)NC1CCCCC1)c1ccc(C)o1 (configuration not stated) | 44* | / | 2 | 3 | 3 | -4
NC(=O)C1CCN(C(=O)c2ccc3ncsc3c2)CC1 | 7 | / | 1 | -4 | -4 | 3
C1=C[C@H]2CC[C@@H]1N(c1ccccc1)O2 | -3 | / | 0 | 4 | 0 | 5
CCCCCCCCCCCCCCC[C@@H](O)[C@@H](N)CO | 15 | / | 84* | 10 | 121* | 4
COc1cccc([C@@H]2CC=C(C(=O)O)[C@H](c3ccccc3)N2S(=O)(=O)c2ccc(C)cc2)c1 | -5 | -1 | 103 | -1 | -2 | 4
COC(=O)[C@]1(C)N[C@H](c2ccc(-c3ccc(Cl)c(Cl)c3)c(OC)c2)[C@@H]2C(=O)N(C)C(=O)[C@@H]21 | -6 | -1 | 2 | 4 | -2 | 2
CC1=NN(c2ccccc2)C(=O)/C1=C\c1cn(CCC#N)nc1-c1ccc(Cl)cc1 | 0 | 5 | 0 | 2 | 35* | 7
Cc1ccc(NC(=O)Cn2nnc(C(=O)NCCc3ccccc3)c2N)c(C)c1 | 4 | -1 | 55* | 20 | -2 | 2
Cc1ccc(S(=O)(=O)C[C@@H]2OC[C@H](Cc3ccccc3)N2S(=O)(=O)c2ccc(C)cc2)cc1 | -1 | / | -8 | / | 3 | /
O=C(NCc1ccco1)C1Cc2c(-c3cccc(F)c3)ccnc2O1 (configuration not stated) | 0 | / | 2 | -2 | -1 | 2
CCNC(=O)/C(C#N)=C/c1c(N2CCCCCC2)nc2ccccn2c1=O | / | 1 | 11 | 4 | 0 | -1
Nc1c2c(nc3ccccc13)CCC2 | -5 | -5 | 0 | -2 | 35* | -3
O=C(c1ccc2nc3ccccc3c(=O)n2c1)N1CCN(Cc2ccc3c(c2)OCO3)CC1 | / | 2 | 7 | 12 | 39* | -5
Cc1cccc2nc3ccccc3cc12 | 39* | -1 | 103 | 2 | -2 | 1
O=C(O)C1Nc2c(O)cccc2C2C=CCC12 (configuration not stated) | 1 | 15 | 63 | / | -46 | 20*
C#CCN1C(=O)S/C(=C\c2ccc(N3CCOCC3)cc2C)C1=O | -30 | 10 | -15 | -25 | -9 | -1
COc1ccc(N(C(=O)c2ccncc2)S(=O)(=O)c2cccc([N+](=O)[O-])c2)cc1 | -26 | 2 | -1 | 5 | -2 | -4
SMILES | Neddyl block | TPT1 inh | CSN inh | Rpn11 inh | HNF4A DNA FP | Rin1 Abl inh
CC(C)(CCO)Nc1ncnc2onc(-c3ccc(F)cc3)c12 | 3 | 0 | -1 | -8 | -2 | 3
O=c1oc2ccc(Cl)cc2nc1/C=C(\O)c1cccs1 | -22 | -1 | 8 | -22 | 54* | -5
CCCCCCCCCCCCCCCC[N+](C)(C)CCN(Cc1ccc(OC)cc1)c1ncccn1 | 7 | -2 | 23 | 77* | 26 | -2
CCCCCCn1cc(C(=O)O)c(=O)c2cc(F)c(N3CCN(C)CC3)cc21 | 45* | -2 | 2 | -8 | 2 | 2
CCCn1c(=O)c2c(ncn2C)n(CCC)c1=O | -7 | -2 | 0 | -5 | 6 | -2
O=C(CSc1nc(-c2ccc(F)cc2)nc2c1Cc1ccccc1O2)Nc1ccc(C(=O)O)cc1 | -152 | / | 26 | 163* | -77 | 3
Nc1nonc1-n1nnc(C(=O)N/N=C/c2cc(Br)ccc2O)c1CNc1ccccc1 | 11 | 7 | 5 | 34 | 8 | -4
CCOC(=O)COc1ccccc1/C=N\NC(=O)c1cc2c(ccc3ccccc32)o1 | 55* | / | 3 | 13 | 0 | -2
Cc1ccc(C(=O)NNC(=O)CSc2nnc3c(n2)[nH]c2ccc(F)cc23)cc1 | 31 | -1 | 43* | 10 | -10 | -5
COCCNc1cc(N)c([N+](=O)[O-])cc1[N+](=O)[O-] | -55 | 6 | -2 | -9 | 45* | -11
CCCSC1=N/C(=C\c2ccc3c(c2)OCO3)C(=O)S1 | 9 | 0 | 1 | 14 | -2 | 2
CCN(C(=O)CSc1nnc(-c2c[nH]c3ccccc23)o1)C1CCS(=O)(=O)C1 (configuration not stated) | 7 | -3 | -2 | -3 | -4 | 4
COc1cc(-c2nc(C(=O)NCC3CCCO3)cc3c2[nH]c2ccccc23)cc(OC)c1OC (configuration not stated) | 44* | -2 | 5 | -1 | 4 | 4
COc1cc2cc(Oc3ccc4ccc(=O)oc4c3)c(=O)oc2cc1O[C@@H]1O[C@H](CO)[C@@H](O)[C@H](O)[C@H]1O | 19 | / | 38* | -6 | -27 | 1
O=C(O)c1ccc2c3c(cccc13)C(=O)N(c1ccccc1)C2=O | -19 | 7 | 15 | -3 | -26 | -2
CCN1CCN(C(=O)C2CCCN(S(=O)(=O)c3cccc4nsnc34)C2)CC1 (configuration not stated) | -30 | -4 | 1 | -2 | 0 | 2
COc1cc(/C=C(\NC(C)=O)C(=O)Nc2cccc(O)c2)ccc1OC(C)=O | -6 | 12 | 1 | 7 | 37* | -3
